From ChEMBL document CHEMBL1142515, “Synthesis and evaluation of structurally constrained quinazolinone derivatives as potent and selective histamine H3 receptor inverse agonists” (J Med Chem, 2008)

What was measured:
Histamine H3 receptor [1] = biological target: T1, Histamine H3 receptor (Homo sapiens, UniProt Q9Y5N1); assay: Antagonist activity at human cloned histamine H3 receptor expressed in CHO-K1 cells assessed as inhibition of R-alpha-methylhistamine-induced [35S]GTPgammaS binding; format: functional, cell-based
[2] = biological target: Voltage-gated inwardly rectifying potassium channel KCNH2 (Homo sapiens, UniProt Q12809); assay: Antagonist activity at human ERG in HEK293 cells assessed as inhibition of [35S]N-[(4R)-1'-[(2R)-6-cyano-1,2,3,4-tetrahydro-2-naphthalenyl]-3,4-dihydro-4-hydroxyspiro[2H-1-benzopyran-2,4'-piperidin]-6-yl]methanesulfonamide binding
[3] = Plasma clearance in Sprague-Dawley rat at 1 mg/kg, iv; format: ADME, organism-based; parameters: dose 1 mg/kg, route intravenous
Procedure, shortened: (§1)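 Male SD rats, male Beagle dogs, male rhesus monkeys given single doses iv (PEG400/EtOH/H2O 50/10/40) or po by gavage (0.5% methylcellulose suspension). Rats 1 mg/kg iv and 3 mg/kg po; dogs and monkeys 0.3 mg/kg iv and 1 mg/kg po. Plasma sampled at multiple times up to 24 h, deproteinized with ethanol plus internal standard. Mean of n = 3 animals/dose.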

[4] = AUC (0 to infinity) in Sprague-Dawley rat at 3 mg/kg, po; format: ADME, organism-based; parameters: time infinity, dose 3 mg/kg, route oral; conditions: plasma; procedure, shortened: as §1
Canis familiaris [5] = assay: AUC (0 to infinity) in Beagle dog at 1 mg/kg, po; format: ADME, organism-based, Canis lupus familiaris, Plasma; parameters: time infinity, dose 1 mg/kg, route oral; conditions: in vivo; procedure, shortened: as §1
Rhesus monkey [6] = assay: AUC (0 to infinity) in rhesus monkey at 1 mg/kg, po; format: ADME, organism-based, Macaca mulatta, Plasma; parameters: time infinity, dose 1 mg/kg, route oral; conditions: in vivo; procedure, shortened: as §1
[7] = Cmax in Sprague-Dawley rat at 1 mg/kg, iv and 3 mg/kg, po; format: ADME, organism-based; conditions: in vivo; procedure, shortened: as §1
[8] = Cmax in Beagle dog at 0.3 mg/kg, iv and 1 mg/kg, po; format: ADME, organism-based, Canis lupus familiaris; conditions: in vivo; procedure, shortened: as §1
[9] = Cmax in rhesus monkey at 0.3 mg/kg, iv and 1 mg/kg, po; format: ADME, organism-based, Macaca mulatta; conditions: in vivo; procedure, shortened: as §1
[10] = Oral bioavailability in Sprague-Dawley rat at 3 mg/kg; format: ADME, organism-based; conditions: in vivo; procedure, shortened: as §1
Canis familiaris [11] = assay: Oral bioavailability in Beagle dog at 1 mg/kg; format: ADME, organism-based, Canis lupus familiaris; conditions: in vivo; procedure, shortened: as §1
Rhesus monkey [12] = assay: Oral bioavailability in rhesus monkey at 1 mg/kg; format: ADME, organism-based, Macaca mulatta; conditions: in vivo; procedure, shortened: as §1
[13] = Plasma concentration in Sprague-Dawley rat at 10 mg/kg, po after 2 hrs; format: ADME, organism-based; parameters: dose 10 mg/kg, route oral
Procedure, shortened: (§2)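 Male SD rats dosed orally at 10 mg/kg. Plasma, brain and CSF concentrations determined 2 h after dosing. Brain/plasma ratio taken from these levels. Mean of n = 3 animals.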

Brain = assay: Drug level in Sprague-Dawley rat brain at 10 mg/kg, po after 2 hrs; format: ADME, organism-based; parameters: dose 10 mg/kg, route oral; conditions: in vivo; procedure, shortened: as §2
[14] = Drug level in Sprague-Dawley rat cerebrospinal fluid at 10 mg/kg, po after 2 hrs; format: ADME, organism-based; parameters: dose 10 mg/kg, route oral; conditions: read-out: Drug uptake; procedure, shortened: as §2
[15] = Ratio of drug level in brain to plasma in Sprague-Dawley rat at 10 mg/kg, po after 2 hrs; format: ADME, organism-based; parameters: dose 10 mg/kg, route oral; conditions: read-out: BPR; procedure, shortened: as §2
[16] = Ratio of drug level in cerebrospinal fluid to brain in Sprague-Dawley rat at 10 mg/kg, po after 2 hrs; format: ADME, organism-based, CSF/Brain; parameters: dose 10 mg/kg, route oral; conditions: in vivo
LLC-PK1 [17] = assay: Ratio of permeability from apical to basolateral side over basolateral to apical side in pig LLC-PK1 cells expressing human MDR1; format: ADME, cell-based, Sus scrofa
LLC-PK1 [18] = assay: Ratio of permeability from apical to basolateral side over basolateral to apical side in pig LLC-PK1 cells expressing mouse MDR1a; format: ADME, cell-based, Sus scrofa
Histamine H3 receptor [19] = biological target: T1, Histamine H3 receptor; assay: Displacement of [3H]N-alpha-methylhistamine from human recombinant histamine H3 receptor expressed in CHO-K1 cells; format: cell-based
Histamine H3 receptor [20] = biological target: Histamine H3 receptor (Rattus norvegicus, UniProt Q9QYN8); assay: Displacement of [3H]N-alpha-methylhistamine from rat recombinant histamine H3 receptor expressed in HEK293 cells; format: cell-based
Histamine H3 receptor [21] = biological target: Histamine H3 receptor (Mus musculus, UniProt P58406); assay: Displacement of [3H]N-alpha-methylhistamine from mouse recombinant histamine H3 receptor
Chain of Histamine H3 receptor (Mus musculus, UniProt P58406) (P58406 whole entry): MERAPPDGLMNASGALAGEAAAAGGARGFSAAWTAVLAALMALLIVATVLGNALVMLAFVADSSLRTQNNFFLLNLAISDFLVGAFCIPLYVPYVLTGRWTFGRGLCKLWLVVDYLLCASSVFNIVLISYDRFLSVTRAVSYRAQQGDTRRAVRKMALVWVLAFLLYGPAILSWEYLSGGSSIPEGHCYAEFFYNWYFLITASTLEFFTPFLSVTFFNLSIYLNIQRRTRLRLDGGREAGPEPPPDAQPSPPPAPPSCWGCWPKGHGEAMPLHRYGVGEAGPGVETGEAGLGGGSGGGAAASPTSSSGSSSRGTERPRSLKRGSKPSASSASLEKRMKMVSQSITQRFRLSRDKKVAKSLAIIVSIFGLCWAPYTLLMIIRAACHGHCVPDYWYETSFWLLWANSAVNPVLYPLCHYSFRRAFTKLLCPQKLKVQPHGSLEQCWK

T1 sequence (Q9Y5N1 whole entry): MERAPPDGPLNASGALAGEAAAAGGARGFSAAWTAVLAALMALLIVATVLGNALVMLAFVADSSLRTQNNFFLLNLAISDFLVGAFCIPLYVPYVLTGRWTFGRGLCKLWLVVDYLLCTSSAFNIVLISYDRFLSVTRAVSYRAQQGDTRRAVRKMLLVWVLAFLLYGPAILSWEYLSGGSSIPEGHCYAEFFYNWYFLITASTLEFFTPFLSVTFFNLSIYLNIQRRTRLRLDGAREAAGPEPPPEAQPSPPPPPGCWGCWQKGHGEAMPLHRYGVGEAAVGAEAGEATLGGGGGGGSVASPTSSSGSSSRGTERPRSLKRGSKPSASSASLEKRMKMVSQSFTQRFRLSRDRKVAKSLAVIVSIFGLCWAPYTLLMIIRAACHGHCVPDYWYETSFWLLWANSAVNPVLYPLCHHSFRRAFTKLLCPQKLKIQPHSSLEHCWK
Chain of Voltage-gated inwardly rectifying potassium channel KCNH2 (Q12809 whole entry): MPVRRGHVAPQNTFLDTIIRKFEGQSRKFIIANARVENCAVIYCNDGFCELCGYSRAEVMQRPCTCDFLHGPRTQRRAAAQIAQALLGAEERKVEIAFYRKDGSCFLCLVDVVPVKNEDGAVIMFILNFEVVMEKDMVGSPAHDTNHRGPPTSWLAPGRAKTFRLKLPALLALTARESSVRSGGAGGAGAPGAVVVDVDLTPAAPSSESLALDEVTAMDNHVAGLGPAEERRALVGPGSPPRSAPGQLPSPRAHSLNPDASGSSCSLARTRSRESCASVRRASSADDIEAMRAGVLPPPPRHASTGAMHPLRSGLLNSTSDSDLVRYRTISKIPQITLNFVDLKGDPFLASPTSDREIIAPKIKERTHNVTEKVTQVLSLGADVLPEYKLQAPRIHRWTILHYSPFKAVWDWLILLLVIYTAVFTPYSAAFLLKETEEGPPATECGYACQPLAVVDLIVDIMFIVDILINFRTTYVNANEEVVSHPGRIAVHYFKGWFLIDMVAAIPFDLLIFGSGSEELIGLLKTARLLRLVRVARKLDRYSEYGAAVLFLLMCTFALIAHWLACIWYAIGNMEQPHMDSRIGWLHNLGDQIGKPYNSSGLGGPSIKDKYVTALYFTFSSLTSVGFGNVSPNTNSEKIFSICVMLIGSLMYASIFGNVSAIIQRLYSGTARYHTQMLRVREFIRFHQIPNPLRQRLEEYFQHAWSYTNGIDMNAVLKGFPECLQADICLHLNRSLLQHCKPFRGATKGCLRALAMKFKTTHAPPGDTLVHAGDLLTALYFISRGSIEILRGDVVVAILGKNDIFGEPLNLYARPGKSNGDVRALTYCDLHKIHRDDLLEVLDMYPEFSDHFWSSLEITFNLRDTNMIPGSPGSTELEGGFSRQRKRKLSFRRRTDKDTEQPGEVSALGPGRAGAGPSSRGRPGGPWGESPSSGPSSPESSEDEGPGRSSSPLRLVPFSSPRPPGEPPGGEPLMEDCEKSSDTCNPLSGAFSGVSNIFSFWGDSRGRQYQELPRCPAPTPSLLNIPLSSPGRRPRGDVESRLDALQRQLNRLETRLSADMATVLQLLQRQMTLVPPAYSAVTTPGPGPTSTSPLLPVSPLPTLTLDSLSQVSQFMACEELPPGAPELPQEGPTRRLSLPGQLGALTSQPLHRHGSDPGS
Chain of Histamine H3 receptor (Rattus norvegicus, UniProt Q9QYN8) (Q9QYN8 whole entry): as the sequence (P58406 whole entry) above, with A15T, T286A, G290A, H387R, V389I counted along it

Structure (SMILES) | IC50 (Histamine H3 receptor [1]) | IC50 [2] | also measured
Cc1nc2ccccc2c(=O)n1-c1ccc(OC2CCCN(C3CCCC3)CC2)cc1 (centres undefined) | 7 nM | – | –
Cc1nc2ccccc2c(=O)n1-c1ccc(OC2CCC(N3CCCC3)C2)cc1 (stereo in doubt; 3a) | 3.4 nM | > 10000 nM | –
Cc1nc2ccccc2c(=O)n1-c1ccc(O[C@H]2CC[C@@H](N3CCCC3)CC2)cc1 | 10 nM | – | –
CCCN1CCC(Oc2ccc(-n3c(C)nc4ccccc4c3=O)cc2)CC1 | 60 nM | – | –
Cc1nc2ccccc2c(=O)n1-c1ccc(OC2CCC(N3CCCC3)C2)cc1 (stereo in doubt; 3b) | 8.6 nM | 10000 nM | –
CCN1CCC(Oc2ccc(-n3c(C)nc4ccccc4c3=O)cc2)CC1 | 49 nM | – | –
CCCCN1CCC(Oc2ccc(-n3c(C)nc4ccccc4c3=O)cc2)CC1 | 91 nM | – | –
Cc1nc2cc(F)c(F)cc2c(=O)n1-c1ccc(OC2CCN(C3CCC3)CC2)cc1 | 0.91 nM | > 10000 nM | –
Cc1nc2ccncc2c(=O)n1-c1ccc(OC2CCN(C3CCC3)CC2)cc1 | 2 nM | > 10000 nM | –
Cc1nc2ncccc2c(=O)n1-c1ccc(OC2CCN(C3CCC3)CC2)cc1 | 1.6 nM | > 10000 nM | –
Cc1nc2ccccc2c(=O)n1-c1ccc(OC2CCN(C(C)C)CC2)cc1 | 14 nM | – | –

Continued, in another order:

IC50 (Histamine H3 receptor [1]) | Structure (SMILES) | IC50 [2] | also measured
1.3 nM | Cc1nc2cc(F)ccc2c(=O)n1-c1ccc(OC2CCN(C3CCC3)CC2)cc1 | – | –
1.8 nM | COc1ccc2c(=O)n(-c3ccc(OC4CCN(C5CCC5)CC4)cc3)c(C)nc2c1 | > 10000 nM | –
3 nM | Cc1nc2cc(Cl)ccc2c(=O)n1-c1ccc(OC2CCN(C3CCC3)CC2)cc1 | 3900 nM | –
1.5 nM | Cc1nc2ccccc2c(=O)n1-c1ccc(OC2CCN(C3CCC3)CC2)cc1 | > 10000 nM | –
14 nM | Cc1nc2cccnc2c(=O)n1-c1ccc(OC2CCN(C3CCC3)CC2)cc1 | > 10000 nM | –
0.27 nM | Cc1cccc2nc(C)n(-c3ccc(OC4CCN(C5CCC5)CC4)cc3)c(=O)c12 | > 10000 nM | clearance [3]: 25 mL/min/kg; AUC(0-inf) [4]: 2.33 µM·h; AUC (Canis familiaris [5]): 5.6 µM·h; AUC (Rhesus monkey [6]): 0.08 µM·h; Cmax [7]: 560 nM; Cmax [8]: 1100 nM; Cmax [9]: 20 nM; bioavailability [10]: 40%; F (Canis familiaris [11]): 76%; F (Rhesus monkey [12]): 1%; concentration at 2 h [13]: 1400 nM; Drug uptake (Brain): 3.2 nmol/g; concentration at 2 h [14]: 100 nM; Kp at 2 h [15]: 2.3; Ratio [16]: 0.03; Ratio (LLC-PK1 [17]): 0.9; Ratio (LLC-PK1 [18]): 1; Ki (Histamine H3 receptor [19]): 1.7 nM; Ki (Histamine H3 receptor [20]): 1.8 nM; Ki (Histamine H3 receptor [21]): 3.9 nM
1.8 nM | Cc1nc2cnccc2c(=O)n1-c1ccc(OC2CCN(C3CCC3)CC2)cc1 | > 10000 nM | –
